Test results: ChEMBL document CHEMBL1122796, “Synthesis and antihypertensive activity of 6,7-disubstituted trans-4-amino-3,4-dihydro-2,2-dimethyl-2H-1-benzopyran-3-ols” (1984)

What was measured:
Assay type in all cases: functional
Rattus norvegicus [1] = test: Compound was evaluated for oral antihypertensive activity in spontaneously hypertensive rats at 0.3 mg/kg peroral administration
Method in brief: (§1)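 Conscious spontaneously hypertensive rats (Okamoto-derived, 14-24 weeks old, systolic BP ≥180 mmHg), usually six per compound. Dosed orally by needle into the esophagus as a solution or suspension in 1% w/v methylcellulose; doses as free base. Systolic BP measured by tail cuff, restrained at 33.5 ± 0.5 °C, each reading a mean of ≥6 recordings, predose and at 1-6 h.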

Rattus norvegicus [2] = test: Compound was evaluated for oral antihypertensive activity in spontaneously hypertensive rats at 1 mg/kg peroral administration; method in brief: as §1
Rattus norvegicus [3] = test: Compound was evaluated for oral antihypertensive activity in spontaneously hypertensive rats at 10 mg/kg peroral administration; method in brief: as §1
Rattus norvegicus [4] = test: Compound was evaluated for oral antihypertensive activity in spontaneously hypertensive rats at 3 mg/kg peroral administration; method in brief: as §1
Rattus norvegicus [5] = test: Compound was evaluated for oral antihypertensive activity in spontaneously hypertensive rats at 0.03 mg/kg peroral administration; method in brief: as §1
Rattus norvegicus [6] = test: Compound was evaluated for oral antihypertensive activity in spontaneously hypertensive rats at 0.1 mg/kg peroral administration; method in brief: as §1
Rattus norvegicus [7] = test: Compound was evaluated for oral antihypertensive activity in spontaneously hypertensive rats at 0.01 mg/kg peroral administration; method in brief: as §1
Rattus norvegicus [8] = test: Compound was evaluated for antihypertensive activity in deoxy-corticosterone acetate (DOCA) treated hypertensive rats at 1 mg/kg peroral administration; conditions: route oral
Rattus norvegicus [9] = test: Compound was evaluated for antihypertensive activity in deoxy-corticosterone acetate (DOCA) treated hypertensive rats at 0.3 mg/kg peroral administration; conditions: route oral
Rattus norvegicus [10] = test: Compound was evaluated for antihypertensive activity in deoxy-corticosterone acetate (DOCA) treated hypertensive rats at 10 mg/kg peroral administration; conditions: route oral
Rattus norvegicus [11] = test: Compound was evaluated for antihypertensive activity in deoxy-corticosterone acetate (DOCA) treated hypertensive rats at 100 mg/kg peroral administration; conditions: route oral
Rattus norvegicus [12] = test: Compound was evaluated for oral antihypertensive activity in spontaneously hypertensive rats at 100 mg/kg peroral administration; method in brief: as §1
Rattus norvegicus [13] = test: Compound was evaluated for antihypertensive activity in deoxy-corticosterone acetate (DOCA) treated hypertensive rats at 3 mg/kg peroral administration; conditions: route oral

| SMILES | Max fall in blood pressure (Rattus norvegicus [1]) | Max fall in blood pressure (Rattus norvegicus [2]) | Max fall in blood pressure (Rattus norvegicus [3]) | Max fall in blood pressure (Rattus norvegicus [6]) | Max fall in blood pressure (Rattus norvegicus [8]) | further results |
| --- | --- | --- | --- | --- | --- | --- |
| CC(=O)Nc1cc2c(cc1C(N)=O)[C@@H](N1CCCCC1)[C@H](O)C(C)(C)O2 | 34 mmHg | 50 mmHg |  |  |  |  |
| CC(=O)Nc1cc2c(cc1[N+](=O)[O-])OC(C)(C)[C@@H](O)[C@@H]2N1CCCCC1 |  |  | 89 mmHg |  |  | Max fall in blood pressure (Rattus norvegicus [4]): 44 mmHg |
| CC1(C)Oc2cc(N)c([N+](=O)[O-])cc2[C@@H](N2CCCCC2)[C@@H]1O | 111 mmHg |  |  | 110 mmHg |  | Max fall in blood pressure (Rattus norvegicus [5]): 71 mmHg; Max fall in blood pressure (Rattus norvegicus [7]): 14 mmHg |
| CC1(C)Oc2cc([N+](=O)[O-])c(N)cc2[C@@H](N2CCCCC2)[C@@H]1O | 42 mmHg | 67 mmHg |  |  |  |  |
| CC(=O)Nc1cc2c(cc1C#N)[C@@H](N1CCCC1)[C@H](O)C(C)(C)O2 | 149 mmHg |  |  | 36 mmHg |  |  |
| CC(=O)Nc1cc2c(cc1[N+](=O)[O-])OC(C)(C)[C@@H](O)[C@@H]2N1CCCC1 |  |  | 99 mmHg |  |  | Max fall in blood pressure (Rattus norvegicus [4]): 25 mmHg |
| CC1(C)Oc2cc([N+](=O)[O-])c(N)cc2[C@@H](N2CCCC2)[C@@H]1O | 83 mmHg | 71 mmHg |  | 22 mmHg |  |  |
| CC1(C)Oc2ccc(C#N)cc2C(N2CCCC2)[C@@H]1O.CS(=O)(=O)O (some centres not stated) | 41 mmHg | 61 mmHg |  |  | 43 mmHg | Max fall in blood pressure (Rattus norvegicus [9]): 15 mmHg |
| CC1(C)Oc2cc(N)c(C#N)cc2[C@@H](N2CCCC2)[C@@H]1O | 115 mmHg |  |  | 54 mmHg |  | Max fall in blood pressure (Rattus norvegicus [5]): 40 mmHg |
| CC(=O)Nc1cc2c(cc1[N+](=O)[O-])[C@@H](N1CCCCC1)[C@H](O)C(C)(C)O2 | 108 mmHg |  |  | 78 mmHg |  |  |
| CC1(C)Oc2cc(N)c([N+](=O)[O-])cc2[C@@H](N2CCCC2)[C@@H]1O |  |  |  | 122 mmHg |  | Max fall in blood pressure (Rattus norvegicus [5]): 47 mmHg |
| CC1(C)Oc2ccc(N)cc2C(N2CCCC2)[C@@H]1O.CS(=O)(=O)O (some centres not stated) |  |  | -10 mmHg |  | 6 mmHg |  |
| CC1(C)Oc2ccc([N+](=O)[O-])cc2C(N2CCCC2)[C@@H]1O.Cl (some centres not stated) | 32 mmHg | 52 mmHg |  |  | 52 mmHg |  |
| CC(=O)Nc1ccc2c(c1)C(N1CCCCC1)[C@H](O)C(C)(C)O2.Cl (some centres not stated) |  |  | 19 mmHg |  |  | Max fall in blood pressure (Rattus norvegicus [10]): 6 mmHg; Max fall in blood pressure (Rattus norvegicus [11]): 4 mmHg; Max fall in blood pressure (Rattus norvegicus [12]): 42 mmHg |
| CC1(C)Oc2cc([N+](=O)[O-])ccc2C(N2CCCC2)[C@@H]1O.Cl (some centres not stated) | 17 mmHg | 83 mmHg |  |  | 44 mmHg | Max fall in blood pressure (Rattus norvegicus [13]): 90 mmHg |
| CC1(C)Oc2ccc(C(N)=O)cc2C(N2CCCCC2)[C@@H]1O.Cl (some centres not stated) |  | 24 mmHg | 109 mmHg |  | 9 mmHg | Max fall in blood pressure (Rattus norvegicus [4]): 76 mmHg |
| Cl.NNc1nncc2ccccc12 [HYDRALAZINE HYDROCHLORIDE] |  | 42 mmHg | 89 mmHg |  | 32 mmHg | Max fall in blood pressure (Rattus norvegicus [10]): 113 mmHg; Max fall in blood pressure (Rattus norvegicus [13]): 65 mmHg; Max fall in blood pressure (Rattus norvegicus [4]): 51 mmHg |
| COC(=O)C1=C(C)NC(C)=C(C(=O)OC)C1c1ccccc1[N+](=O)[O-] [NIFEDIPINE] | 13 mmHg | 30 mmHg |  |  | 33 mmHg | Max fall in blood pressure (Rattus norvegicus [13]): 51 mmHg; Max fall in blood pressure (Rattus norvegicus [4]): 62 mmHg; Max fall in blood pressure (Rattus norvegicus [9]): 20 mmHg |
